How the values were obtained:
[1] = target: T1, Urease subunit alpha/Urease subunit beta (Helicobacter pylori (strain ATCC 700392 / 26695) (Campylobacterpylori), UniProt P69996); experiment: Inhibition of urease in Helicobacter pylori ATCC 43504 assessed as ammonia production incubated for 1.5 hrs prior to testing by indophenol method
Procedure, shortened: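 Washed cells were sonicated 60 s in water with protease inhibitors. The supernatant was desalted on Sephadex G-25 and stored with equal-volume glycerol at 4 °C. Enzyme was preincubated with compound 1.5 h at room temperature.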

[2] = target: T1, Urease subunit alpha/Urease subunit beta; experiment: Inhibition of urease isolated from Helicobacter pylori ATCC 43504 assessed as ammonia production incubated for 1.5 hrs prior to testing by indophenol method
Procedure, shortened: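 Washed cells were sonicated in water with protease inhibitors, and the supernatant was desalted on Sephadex G-25. This crude urease, mixed with an equal volume of glycerol, was pre-incubated with test compound for 1.5 h at room temperature.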

[3] = target: T2, Urease subunit alpha/Urease subunit beta (Helicobacter pylori (strain ATCC 700392 / 26695) (Campylobacterpylori)) (UniProt P69996+P14916); experiment: Potency index, ratio of AHA IC50 to compound IC50 for urease isolated from Helicobacter pylori ATCC 4350; details: Helicobacter pylori ATCC 43504
T2 sequence (P14916 whole entry, looked up): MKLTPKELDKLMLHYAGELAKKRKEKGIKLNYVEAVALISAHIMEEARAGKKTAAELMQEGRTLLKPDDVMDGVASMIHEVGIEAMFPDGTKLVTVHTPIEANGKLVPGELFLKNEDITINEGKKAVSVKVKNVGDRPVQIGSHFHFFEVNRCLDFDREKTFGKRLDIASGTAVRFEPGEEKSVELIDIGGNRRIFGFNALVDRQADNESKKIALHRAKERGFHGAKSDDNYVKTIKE
T2 sequence (P69996 whole entry, looked up): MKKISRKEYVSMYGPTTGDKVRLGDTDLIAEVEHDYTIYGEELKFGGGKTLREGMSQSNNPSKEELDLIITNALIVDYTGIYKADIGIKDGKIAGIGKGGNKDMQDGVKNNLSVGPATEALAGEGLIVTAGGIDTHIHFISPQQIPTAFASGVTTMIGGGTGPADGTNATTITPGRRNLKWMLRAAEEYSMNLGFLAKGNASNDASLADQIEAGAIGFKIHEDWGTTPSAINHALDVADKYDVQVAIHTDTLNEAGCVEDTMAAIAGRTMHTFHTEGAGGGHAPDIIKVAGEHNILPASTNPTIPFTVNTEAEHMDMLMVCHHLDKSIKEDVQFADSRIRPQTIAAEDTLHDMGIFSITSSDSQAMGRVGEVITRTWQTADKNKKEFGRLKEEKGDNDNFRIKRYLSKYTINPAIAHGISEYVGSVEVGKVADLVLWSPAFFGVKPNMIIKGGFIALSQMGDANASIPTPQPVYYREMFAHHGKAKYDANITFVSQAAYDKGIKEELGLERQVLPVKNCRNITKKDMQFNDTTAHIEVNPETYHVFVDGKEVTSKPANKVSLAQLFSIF

[4] = target: T2, Urease subunit alpha/Urease subunit beta (Helicobacter pylori (strain ATCC 700392 / 26695) (Campylobacterpylori)); experiment: Potency index, ratio of AHA IC50 to compound IC50 for urease in Helicobacter pylori ATCC 43504

T1 sequence (P69996 whole entry): as the sequence (P69996 whole entry, looked up) above
T1 sequence (P14916 whole entry, further chain): as the sequence (P14916 whole entry, looked up) above

Compound	IC50 [1] [µM]	IC50 [2] [µM]	Ratio IC50 [3]	Ratio IC50 [4]
CC(=O)NO [ACETOHYDROXAMIC ACID]	105	18.4		
O=[N+]([O-])c1ccccc1NCc1ccc(O)c(O)c1		45.1		
COc1ccc(NCc2ccc(Cl)cc2)cc1		> 500		
COc1ccc(NCc2cccc([N+](=O)[O-])c2)cc1		319		
O=[N+]([O-])c1ccc(CNc2cccc([N+](=O)[O-])c2)cc1		64.9		
O=[N+]([O-])c1cccc(CNc2cccc(Cl)c2)c1		410		
O=[N+]([O-])c1ccc(NCc2ccc(O)cc2)cc1	28.1	8.26		
COc1ccc(CNc2ccc(Cl)cc2)cc1OC		> 500		
CN(C)c1ccc(CNc2ccc(Cl)cc2)cc1		> 500		
O=[N+]([O-])c1cccc(NCc2ccc(O)c(O)c2)c1	9.52	2.33		
O=[N+]([O-])c1cccc(CNc2cccc([N+](=O)[O-])c2)c1		85		
COc1ccc(CNc2cccc([N+](=O)[O-])c2)cc1OC		50.4		
O=[N+]([O-])c1ccc(NCc2ccc(Cl)cc2)cc1	83.8	19.5		
O=[N+]([O-])c1cccc(NCc2ccc(Cl)cc2)c1		57.5		
Clc1ccc(NCc2ccc3c(c2)OCO3)cc1		> 500		
COc1ccc(NCc2ccc(N(C)C)cc2)cc1		> 500		
O=[N+]([O-])c1ccccc1CNc1ccc(Cl)cc1		239		
O=[N+]([O-])c1ccc(NCc2ccc(O)c(O)c2)cc1	1.92	0.62	29	54
CN(C)c1ccc(CNc2cccc([N+](=O)[O-])c2)cc1	72.4	16.8		
O=[N+]([O-])c1ccc(CNc2ccc([N+](=O)[O-])cc2)cc1	126	26.3		
O=[N+]([O-])c1ccc(CNc2cccc(Cl)c2)cc1		236		
